Dynein transport = inhibitors of GR-EGFP nuclear translocation, primary screen, dynein cargo transport inhibitor project, imaging, high-content, 3617.4 mouse cells; test concentration mostly 20 µM; stimulated with dexamethasone, 1 µM; hits give low values; z-score, hits read low; actives 0.47% (n = 220,000); AID 1381, 2008;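 active = plate z-score of nuclear minus cytoplasmic receptor signal below a set negative limit, without overly bright fluorescence or cell loss, cut at about -3.5 in these data, passing the limit was not always enough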;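 also: z-score of nuclear minus cytoplasmic ring GR-EGFP intensity difference per well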
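Buffer or medium: tet-free, stripped-serum medium; reagent: dexamethasone at 1.0 µM final, 30 min; incubation: 48 h induction, 1 h compound, 30 min dex at 37 °C; measured by: formaldehyde fixation, Hoechst nuclear stain, 10x automated fluorescence imaging; read-out: nuclear-to-cytoplasmic GR-EGFP distribution per well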
pCIP destab = p/CIP-EGFP fusion destabilizers, primary screen, fluorescence, F442A cells | AID 1984, 2009 | actives 0.01% (n = 290,000) | decrease of EGFP signal, % at 10 µM | 16 h;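 active = EGFP signal decrease of at least 30% at 10 µM or well 3 SD below plate mean, unless failing retest; inactive = the rest, including hits failing retest or dose response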
V-ATPase pH = regulators of yeast V-ATPase proton pumping, primary screen, pHLuorin cytosolic pH fluorescence; S. cerevisiae; response, % at 10 µM; actives 0.37% (n = 350,000); in the data active = response mostly above about 7.3%, no sharp cut-off; inactive = mostly below about 5.4%; also: actives read high
ABCB6 inh 2 = ABCB6 transporter inhibitors, primary screen, K562-ABCB6 cells, flow cytometry, MLPCN library | ATP-binding cassette sub-family B member 6 (Homo sapiens), Q9NP58 | K562-ABCB6 porphyrin accumulation, 1 h; hits give low values | fluorescence ratio to DMSO, % at 10 µM | actives 0.19% (n = 360,000) | AID 602162, 2011;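 active = fluorescence ratio to DMSO below 75%, the collection mean minus 3 SD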;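 also: signal is porphyrin accumulated inside mitochondria; 100% equals median channel fluorescence of DMSO control wells; lower ratio means ABCB6 inhibition with less porphyrin fluorescence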
Cl transport mod = KCC2 cotransporter modulators, thallium flux, primary screen, cell-based, HEK293 KCC2, FluoZin-2 fluorescence, MLSMR | KCC2 cells, thallium flux FluoZin-2 fluorescence | Solute carrier family 12 member 5 (Homo sapiens), Q9H2X9 | actives 2.2% (n = 190,000) | B-score of Tl+ flux slope (higher = more flux/activation; lower = inhibition) at 10 µM | AID 1456, 2008;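 active = thallium flux slope and its plate-corrected score both differing from the plate sample mean at a set confidence after two filtering rounds, in either direction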;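 also: slope of fluorescence scaled to starting intensity during 10 to 20 s after thallium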
* marks the source's active call; other numbers are inactive results; nt = no result given. The full list was thinned out, with hits kept by preference.

SMILES | Dynein transport | pCIP destab | V-ATPase pH | ABCB6 inh 2 | Cl transport mod
O=C(OCC(=O)c1c[nH]c2ccccc12)c1ccc(F)c(S(=O)(=O)N2CCOCC2)c1 | nt | nt | -1 | 99 | nt
CCc1nc2c(OCc3ccccc3)cccn2c1N(C)C(=O)C(C)C | nt | nt | nt | 90 | nt
CCC1C(=O)N=C(SCC(=O)Nc2nc3ccccc3s2)NC1=O (stereo not drawn) | 0.32 | 7 | 1 | 96 | 0.31
Cc1ccccc1C(=O)NNC(=S)NC(=O)c1ccccc1 | 0.0022 | 2 | 0 | 98 | 30*
CCOc1ccc(NS(=O)(=O)c2cc(OC)ccc2OC)cc1 | -0.4 | -14 | 2 | 98 | nt
COc1ccc(S(=O)(=O)N2CCN(c3cnccn3)CC2)cc1OC | nt | nt | 16* | 101 | nt
Cc1ccc(C(=O)NNC(=S)NC(=O)c2ccco2)cc1 | -0.31 | 2 | 2 | 98 | 55*
CC(=O)SCC(Cc1ccccc1)C(=O)NCC(=O)OCc1ccccc1 (stereo not drawn) | nt | 5 | nt | nt | -4.2*
Cc1cc(C)c2c(c1)/C(=N/NC(=S)Nc1ccc(F)cc1)CCC2 | 0.089 | 19 | 4 | 89 | 2.9*
O=C(c1cc(COc2ccc(F)cc2Cl)on1)N1CCSCC1 | nt | -8 | 0 | 96 | nt
O=c1ccn([C@@H]2O[C@H](CNCc3cccn3-c3nccs3)[C@@H](O)[C@H]2O)c(=O)[nH]1 | nt | nt | nt | 95 | nt
CCc1nc(SCC(=O)NC2CCCC2)c2oc3ccccc3c2n1 | nt | -9 | -5 | 92 | nt
Cc1ccc(-c2nc3ccc(Br)cn3c2CC(C)(C)C)cc1 | nt | nt | -3 | 104 | nt
CC(=O)Nc1cccc(-c2ccnc3c2CC(C)(C(=O)NCc2cccs2)O3)c1 (stereo not drawn) | nt | nt | nt | 120 | nt
CN(C(=O)COC(=O)c1c[nH]c2ccccc12)c1ccccc1 | nt | nt | 3 | 101 | nt
Cc1ccc(S(=O)(=O)N2CCOCC2)cc1NC(=O)c1ccc(F)cc1F | nt | nt | 2 | 98 | nt
Cc1cccc2sc(NC(=O)Cn3cccc3)nc12 | -0.57 | -9 | 3 | 95 | 12*
CC(OC(=O)Cc1ccc(Br)cc1)C(=O)NC1CCCC1 (stereo not drawn) | nt | nt | 1 | 95 | nt
CCSc1nc2sc3c(c2c(=O)n1C1CCCCC1)CCN(C)C3 | nt | -25 | 0 | 95 | nt
O=C(NC(=S)NCc1ccccc1)c1ccccc1F | -0.28 | -19 | 11 | 96 | 15*
O=S(=O)(/C=C/c1ccccc1)N1CCN(c2cccc(Cl)c2)CC1 | 0.86 | 2 | 1 | 69* | 0.023
c1ccc(-c2ccc3cnccc3n2)cc1 | nt | nt | nt | 94 | nt
C=CCn1c(=S)[nH]c2scc(-c3ccc(C)o3)c2c1=O | 1.2 | -7 | -1 | 100 | 61*
Cc1ccc(-n2c(Cl)c(Cl)nc(Cl)c2=O)cc1 | -4.1* | -6 | 3 | 80 | -1.7
CC(=O)Nc1ccc(C2=NNC(=Nc3cccc(S(=O)(=O)N(C)C)c3)SC2)cc1 | 1.2 | 12 | 7.9* | 104 | -1.7
SMILES | Dynein transport | pCIP destab | V-ATPase pH | ABCB6 inh 2 | Cl transport mod
Cc1ccnc(Sc2ccc([N+](=O)[O-])cc2[N+](=O)[O-])n1 | -4.8* | -10 | 1 | 96 | 0.18
Cn1cccc1/C=N/n1c(-c2ccc(C(C)(C)C)cc2)n[nH]c1=S | 0.23 | -8 | 3 | 100 | 13*
COC(=O)c1c(NS(=O)(=O)c2ccc(C)cc2)sc2c1CCC(C)C2 (stereo not drawn) | 0.097 | 4 | -5 | 88 | 16*
CN(C(=O)CSc1nnc(Nc2ccccc2F)s1)C1CCS(=O)(=O)C1 (stereo not drawn) | nt | nt | -3 | 95 | nt
O=C(NC(=S)N1CCN(c2ccc(Cl)cc2[N+](=O)[O-])CC1)c1cccs1 | -0.23 | -14 | -1 | 97 | 71*
COc1ccccc1CNC(=O)COC(=O)c1cc(=O)[nH]c2ccccc12 | nt | nt | 6 | 86 | nt
CCNC(=O)C1(C)CCN(C(=O)c2ccc(OC)cc2OC)C1 (stereo not drawn) | nt | nt | nt | 93 | nt
Brc1ccc(-c2nnc(Cc3ccccc3)o2)cc1 | 0.96 | 2 | 5 | 99 | -2.2
Cc1cc(C)n2nc(C(=O)OCC(=O)c3ccc(F)cc3)nc2n1 | nt | nt | 2 | 105 | nt
CCN(CC)S(=O)(=O)c1cccc(C(=O)N/N=C/c2ccc(N3CCOCC3)cc2)c1 | -0.94 | -12 | 3 | 92 | 0.36
CC(O)(c1ccncc1)c1nc(-c2cccc(C(F)(F)F)c2)cs1 (stereo not drawn) | nt | nt | nt | 94 | nt
COc1ccccc1NS(=O)(=O)c1cccc(C(=O)N/N=C/c2c(C)nn(-c3ccccc3)c2N2CCCC2)c1 | -0.36 | 5 | 0 | 74* | -0.77
O=C(NC(=S)Nc1ccc(C(F)(F)F)cc1)c1csnn1 | -0.6 | -17 | -1 | 95 | 67*
COc1ccc(NC(=O)C(=O)Nc2cccc3cccnc23)cc1OC | nt | 0 | 3 | 98 | nt
Cc1n[nH]c(=S)n1/N=C/c1c(O)ccc2ccccc12 | nt | 9 | -4 | 103 | nt
CCn1c(-c2cc(-c3ccc(C)c(C)c3)nc3ccccc23)n[nH]c1=S | 1.8 | -13 | nt | nt | 1.3
C/C(=N/NC(=O)Cn1nc2ccccc2n1)c1ccc(F)cc1 | -0.45 | 5 | 6 | 74* | -0.92
CC1(C(=O)NS(=O)(=O)c2ccc3c(c2)CCO3)CCN1C(=O)COc1ccc(Cl)cc1 (stereo not drawn) | nt | nt | nt | 75 | nt
Cc1ccc(NC(=O)NC(=O)CSc2nnc(-c3ccc(Cl)cc3Cl)n2N)c(C)c1 | -0.37 | -10 | 14* | 104 | -1.5
Cc1cc2nc(NC(=O)C3(C)CCCN(C(C)C)C3)[nH]c2cc1C (stereo not drawn) | nt | nt | nt | 99 | nt
Cc1ccc(SCC(=O)NCCSC(C)(C)C)cc1 | -0.51 | 1 | 19* | 108 | nt
O=C1CN(C(=O)COC(=O)CCC(=O)c2ccc(Cl)cc2)c2ccccc2N1 | nt | nt | 0 | 91 | nt
CC(C)N(C)Cc1nnnn1CC(=O)NCCc1cccc(C(F)(F)F)c1 | nt | 0 | 2 | 109 | nt
C[C@H]1CN([C@@H](C)CO)C(=O)CCCn2nncc2CO[C@@H]1CN(C)Cc1ccccc1C(F)(F)F | nt | nt | -2 | 98 | nt
Cc1oc(-c2ccccc2)nc1CS(=O)CC(=O)O (stereo not drawn) | 0.61 | -11 | -2 | 95 | 2.9*
O=c1c2cccnc2[nH]c(=S)n1CCCN1CCN(c2ccc(F)cc2)CC1 | 0.16 | -3 | 1 | 131 | 6*
CC(C)c1ccc(NC(=O)C2CCCCC2C(=O)O)cc1 (stereo not drawn) | 3.1 | -1 | 14* | 95 | -0.38
CCNC(=O)C/C(C)=N/NC(=O)C1CCCCC1 | -0.49 | 11 | 2 | 49* | 0.92
Cc1ccc(C(=O)Nc2nc(-c3ccccc3)c(-c3ccccc3)o2)cc1 | 0.47 | -14 | -4 | 104 | 31*
